# Measured values from ChEMBL document CHEMBL4043283, “Discovery and Preclinical Development of IIIM-290, an Orally Active Potent Cyclin-Dependent Kinase Inhibitor” (J Med Chem, 2018).
# pIC50: −log10 of the molar value. The source made the active and inactive calls. The rule behind the calls is not given here.
# Columns and labels:
# [1] = system: Ehrlich; experiment: Antitumor activity against Swiss mouse EAC allografted in Swiss albino mouse assessed as tumor growth inhibition at 70 mg/kg, po administered for 9 day measured on day 13 relative to control; format: functional; conditions: read-out: TGI
# [2] = Cmax in Sprague-Dawley rat at 30 mg/kg, po by LC-MS/MS analysis; format: ADME, organism-based; set-up: dose 30 mg/kg, route oral; conditions: in vivo
# [3] = Cmax in Sprague-Dawley rat at 10 mg/kg, po by LC-MS/MS analysis; format: ADME, organism-based; set-up: dose 10 mg/kg, route oral; conditions: in vivo
# [4] = target: CDK6/cyclin D1 (Homo sapiens, UniProt Q00534); experiment: Inhibition of CDK6/cyclin D1 (unknown origin) after 30 mins in presence of [33P]-gamma-ATP by filter binding assay; format: protein-complex assay
# CDK6/cyclin D1, sequence (P24385 whole entry): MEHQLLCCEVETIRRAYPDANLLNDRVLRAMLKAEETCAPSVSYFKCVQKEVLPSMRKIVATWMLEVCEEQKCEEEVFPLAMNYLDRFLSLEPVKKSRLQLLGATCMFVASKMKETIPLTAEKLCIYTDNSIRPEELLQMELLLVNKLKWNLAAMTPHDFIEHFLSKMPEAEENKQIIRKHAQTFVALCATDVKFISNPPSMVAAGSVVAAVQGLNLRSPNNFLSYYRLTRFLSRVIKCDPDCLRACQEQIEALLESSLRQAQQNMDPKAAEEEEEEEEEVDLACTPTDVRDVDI
# CDK6/cyclin D1, sequence (Q00534 whole entry): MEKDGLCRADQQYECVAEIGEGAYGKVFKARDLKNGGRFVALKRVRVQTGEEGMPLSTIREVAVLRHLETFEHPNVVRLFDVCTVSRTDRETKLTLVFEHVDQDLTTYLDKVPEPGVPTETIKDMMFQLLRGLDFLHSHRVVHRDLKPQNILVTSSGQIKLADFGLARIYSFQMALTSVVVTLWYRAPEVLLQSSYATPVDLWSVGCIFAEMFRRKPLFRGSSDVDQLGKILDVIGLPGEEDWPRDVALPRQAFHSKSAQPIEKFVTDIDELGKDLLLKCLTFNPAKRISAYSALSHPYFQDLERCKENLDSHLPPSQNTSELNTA
# [5] = system: T47D; experiment: Growth inhibition of human T47D cells after 48 hrs by MTT assay; format: functional
# Summary of the method: (§1)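 Cancer cell lines sourced from the National Cancer Institute (USA). Cells kept in appropriate growth medium at 37 °C, 95% humidity, 5% CO2. Antiproliferation read by tetrazolium (MTT) assay. GI50 values were determined only for compounds selected after an initial single-concentration screen.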
# [6] = n-octanol-PBS distribution co-efficient, log D of compound at pH 7.4 by shake flask method; format: physicochemical
# [7] = system: Ehrlich; experiment: Antitumor activity against Swiss mouse EAC allografted in Swiss albino mouse assessed as tumor growth inhibition at 100 mg/kg, po administered for 9 day measured on day 13 relative to control; format: functional; conditions: read-out: TGI
# [8] = Protein binding in mouse plasma at 3 uM after 5 hrs by equilibrium dialysis method; format: ADME, cell-free; conditions: read-out: PPB (converted)
# [9] = Initial concentration in BALB/c mouse at 1 mg/kg, iv by LC-MS/MS analysis; format: ADME, organism-based; conditions: in vivo
# [10] = system: MIA PaCa-2; experiment: Induction of apoptosis in human MIAPaCa2 cells assessed as intracellular vesicle formation after 24 hrs by scanning electron microscopy; format: functional, cell-based
# Summary of the method: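 Cells exposed to different compound concentrations for 24 h on coverslips, fixed in 2.5% glutaraldehyde in 0.1 M phosphate buffer pH 7.2 (4 °C, 24 h), postfixed in 1% OsO4 4 h, ethanol-dehydrated, critical-point dried with HMDS, gold-coated, imaged at 20 kV.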
# [11] = system: NCI-H226; experiment: Growth inhibition of human NCI-H226 cells after 48 hrs by MTT assay; format: functional; conditions: NCI-H226, 48 h; summary of the method: as §1
# [12] = Intrinsic clearance in monkey liver S9 fraction assessed per mg of protein preincubated for 5 mins followed by NADPH addition measured after 30 mins by LC-MS/MS analysis; format: ADME, tissue-based, Macaca mulatta; conditions: rhesus monkey, s9, 0.5 h
# [13] = system: Lung; experiment: Drug uptake in BALB/c mouse lung at 30 mg/kg, po after 8 hrs; format: ADME, organism-based; conditions: in vivo
# [14] = Cmax in BALB/c mouse at 30 mg/kg, po by LC-MS/MS analysis; format: ADME, organism-based; set-up: dose 30 mg/kg, route oral; conditions: in vivo
# [15] = AUC in Sprague-Dawley rat at 30 mg/kg, po by LC-MS/MS analysis; format: ADME, organism-based; conditions: in vivo
# [16] = system: MIA PaCa-2; experiment: Induction of apoptosis in human MIAPaCa2 cells assessed as PARP cleavage by Western blot method; format: functional, cell-based
# Summary of the method: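 Lysate protein quantified against a BSA standard; 70 μg resolved by SDS-PAGE, transferred to PVDF overnight at 4 °C, 30 V; blocked 1 h in 5% nonfat milk/TBST; primary antibodies 2–4 h, HRP anti-mouse secondary 1 h; ECL detection on X-ray film.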
# [17] = AUC (0 to t) in BALB/c mouse at 10 mg/kg, po by LC-MS/MS analysis; format: ADME, organism-based; conditions: in vivo
# [18] = system: PBL; experiment: Genotoxicity in human PBL at 0.125 to 2 ug/ml in presence of cytokinesis blocking agent cytochalasin B and absence of liver S9 fraction by micronucleus test; format: toxicity, cell-based
# [19] = system: PC-3; experiment: Growth inhibition of human PC3 cells at 10 uM after 48 hrs by MTT assay relative to control; format: functional; conditions: PC-3, 48 h, read-out: GI
# Summary of the method: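 Single-concentration primary screen at 10 μM by MTT assay. Cells were NCI-sourced cancer lines grown in appropriate medium at 37 °C, 95% humidity, 5% CO2. Growth inhibition is expressed relative to control.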
# [20] = Growth inhibition of human SW630 cells after 48 hrs by MTT assay; format: functional; conditions: SW630, 48 h; summary of the method: as §1
# [21] = system: HCT-116; experiment: Antitumor activity against human HCT116 cells xenografted in CD1 nude mouse assessed as tumor growth inhibition at 25 mg/kg, po qd administered on day 10 to 25 post tumor inoculation; format: functional, organism-based
# [22] = system: Salmonella typhimurium; experiment: Mutagenicity in Salmonella typhimurium TA102 at 50 ug/plate in absence of liver S9 fraction by Ames test; format: toxicity; conditions: salmonella enterica subsp. enterica serovar typhimurium
# [23] = target: CDK1/Cyclin A (Homo sapiens, UniProt P06493); experiment: Inhibition of CDK1/cyclin A (unknown origin) after 30 mins in presence of [33P]-gamma-ATP by filter binding assay; format: protein-complex assay
# CDK1/Cyclin A, sequence (P06493 whole entry): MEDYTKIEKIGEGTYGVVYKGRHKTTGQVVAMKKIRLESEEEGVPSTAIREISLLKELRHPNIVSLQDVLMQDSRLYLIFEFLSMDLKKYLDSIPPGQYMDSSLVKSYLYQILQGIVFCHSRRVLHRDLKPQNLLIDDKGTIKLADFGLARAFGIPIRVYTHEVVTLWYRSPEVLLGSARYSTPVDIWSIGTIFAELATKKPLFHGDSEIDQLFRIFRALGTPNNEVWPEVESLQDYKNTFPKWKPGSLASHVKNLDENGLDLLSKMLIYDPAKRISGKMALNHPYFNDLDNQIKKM
# CDK1/Cyclin A, sequence (P20248 whole entry, further chain): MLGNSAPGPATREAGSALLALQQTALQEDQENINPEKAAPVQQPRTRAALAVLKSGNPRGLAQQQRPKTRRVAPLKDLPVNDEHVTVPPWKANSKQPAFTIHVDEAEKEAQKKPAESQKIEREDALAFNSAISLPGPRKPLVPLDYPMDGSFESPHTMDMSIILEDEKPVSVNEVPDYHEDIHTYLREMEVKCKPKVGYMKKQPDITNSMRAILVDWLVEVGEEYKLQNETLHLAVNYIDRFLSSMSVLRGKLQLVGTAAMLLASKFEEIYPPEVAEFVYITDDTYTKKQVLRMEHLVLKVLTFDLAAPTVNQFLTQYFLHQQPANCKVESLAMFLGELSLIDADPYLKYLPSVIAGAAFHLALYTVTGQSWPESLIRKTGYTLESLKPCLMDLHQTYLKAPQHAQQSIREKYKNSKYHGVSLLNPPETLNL
# [24] = system: Tyrosine-protein kinase ABL1 (Homo sapiens), P00519 [Q252H]; experiment: Inhibition of partial length human ABL1 Q252H mutant expressed in mammalian expression system at 0.5 uM by KINOMEscan method relative to control
# Summary of the method: (§2)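 Competition binding screen (KINOMEscan) at 0.5 μM; primary binding read out as % of control, lower values indicating stronger interaction.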
# [25] = target: CDK4/Cyclin D3 (Homo sapiens) (UniProt P11802+P30281); experiment: Inhibition of full length wild type human CDK4/cyclin D3 expressed in mammalian expression system at 0.5 uM by KINOMEscan method relative to control; summary of the method: as §2
# [26] = system: Liver; experiment: Intrinsic clearance in rat liver S9 fraction assessed per mg of protein preincubated for 5 mins followed by NADPH addition measured after 30 mins by LC-MS/MS analysis; format: ADME, tissue-based; conditions: s9, 0.5 h
# [27] = system: A549; experiment: Growth inhibition of human A549 cells after 48 hrs by MTT assay; format: functional; conditions: A549, 48 h; summary of the method: as §1
# [28] = Half life in Sprague-Dawley rat at 10 mg/kg, po by LC-MS/MS analysis; format: ADME, organism-based; conditions: in vivo
# [29] = Half life in mouse liver microsomes at 100 uM after 30 mins by LC-MS/MS analysis; format: ADME, microsome
# Summary of the method: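 Parent loss followed over time to give half-life, with NADPH as cofactor for microsomal phase I metabolism.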
# [30] = system: Liver; experiment: Intrinsic clearance in dog liver S9 fraction assessed per mg of protein preincubated for 5 mins followed by NADPH addition measured after 30 mins by LC-MS/MS analysis; format: ADME, tissue-based, Canis lupus familiaris; conditions: s9, 0.5 h
# Summary of the method: (§3)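 Intrinsic clearance obtained from substrate disappearance over time, reported per mg protein (microsomes, S9) or per 10^6 cells (hepatocytes).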
# [31] = Half life in rat hepatocytes at 3 uM after 180 mins by LC-MS/MS analysis; format: ADME, cell-based, Hepatocyte
# [32] = Cmax in Sprague-Dawley rat at 3 mg/kg, po by LC-MS/MS analysis; format: ADME, organism-based; set-up: dose 3 mg/kg, route oral; conditions: in vivo
# [33] = Intrinsic clearance in human hepatocytes assessed per million cells at 3 uM after 180 mins by LC-MS/MS analysis; format: ADME, cell-based, Hepatocyte; conditions: read-out: CLH; summary of the method: as §3
# [34] = system: Caco-2; experiment: Growth inhibition of human Caco2 cells after 48 hrs by MTT assay; format: functional; conditions: Caco-2, 48 h; summary of the method: as §1
compound,measurement,setting,value
CN1CC[C@H](c2c(O)cc(O)c3c(=O)cc(/C=C/c4c(Cl)cccc4Cl)oc23)[C@H](O)C1,inhibition in vivo at 70 mg/kg,[1],31%
same,Cmax,[2],3620 nM
same,Cmax,[3],900 nM
same,pIC50,[4],7.35
same,GI50,[5],6 µM
same,logD,[6],1.65
same,inhibition in vivo at 100 mg/kg,[7],39%
same,"fraction unbound at 5 h, 3 µM",[8],0.028
same,C0,[9],859 ng/mL
same,Activity,[10],Active
same,GI50,[11],4 µM
same,CLint,[12],25 µL/min/mg
same,Drug uptake,[13],Active
same,Cmax,[14],4110 nM
same,AUC,[15],15.9 µM·h
same,Activity,[16],Dose-dependent effect
same,AUC(0-t),[17],4.5 µM·h
same,Activity,[18],Non-Toxic
same,inhibition of growth at 10 µM,[19],84%
same,GI50,[20],0.3 µM
same,TGI,[21],inactive
same,Activity,[22],Non-Toxic
same,pIC50,[23],8.31
same,inhibition,[24],> 98%
same,inhibition,[25],> 98%
same,CLint,[26],45 µL/min/mg
same,GI50,[27],4 µM
same,half-life,[28],5.16 h
same,half-life at 100 µM,[29],> 0.5 h
same,CLint,[30],12 µL/min/mg
same,half-life at 3 µM,[31],6.27 h
same,Cmax,[32],316 nM
same,hepatocyte CLint at 3 µM,[33],4.8 µL/min/1e6 cells
same,GI50,[34],7 µM
